Key:
[1] = system: Liver microsome; assay: Covalent binding in human liver microsomes measured per mg of protein using radiolabelled compound at 10 uM after 1 hr incubation by liquid scintillation counting
[2] = system: Liver microsome; assay: Metabolic activation in human liver microsomes assessed as [3H]GSH adduct formation rate measured per mg of protein at 100 uM by [3H]GSH trapping assay
[3] = target: T1, CYP2C9 (Homo sapiens, UniProt P11712); assay: Time dependent inhibition of CYP2C9 (unknown origin) at 10 uM by LC/MS system; assay type: ADME
T1 sequence (P11712 whole entry): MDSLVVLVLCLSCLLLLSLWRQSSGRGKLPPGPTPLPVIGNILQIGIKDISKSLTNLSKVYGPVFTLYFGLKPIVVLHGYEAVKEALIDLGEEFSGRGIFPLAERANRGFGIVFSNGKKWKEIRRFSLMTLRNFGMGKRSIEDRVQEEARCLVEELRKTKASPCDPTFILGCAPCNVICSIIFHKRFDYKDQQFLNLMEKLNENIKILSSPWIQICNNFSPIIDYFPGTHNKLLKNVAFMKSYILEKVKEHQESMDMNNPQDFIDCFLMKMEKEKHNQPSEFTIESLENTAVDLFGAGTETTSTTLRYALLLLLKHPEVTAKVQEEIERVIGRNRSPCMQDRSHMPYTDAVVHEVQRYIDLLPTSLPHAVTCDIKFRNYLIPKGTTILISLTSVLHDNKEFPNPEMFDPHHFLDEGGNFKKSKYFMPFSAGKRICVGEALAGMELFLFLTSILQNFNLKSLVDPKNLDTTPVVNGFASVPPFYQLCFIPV
Procedure, shortened: (§1)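 Human liver microsomes at 1.0 mg/mL were preincubated 0 or 30 min with compound and NADPH-generating system in 0.1 M sodium phosphate, then diluted ten-fold into incubation containing 200 μM tolbutamide (final) for 10 min to probe CYP2C9. Percent of matched no-inhibitor control was determined at each time. Inactivation = 100 × [1 − ratio of 30-min to 0-min values]; 10% threshold.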

[4] = Intrinsic clearance for reactive metabolites formation per mg of protein based on cytochrome P450 (unknown origin) inactivation rate by TDI assay; conditions: human
[5] = Intrinsic clearance for reactive metabolites formation assessed as summation of [3H]GSH adduct formation rate-based reactive metabolites formation and cytochrome P450 (unknown origin) inactivation rate-based reactive metabolites formation; conditions: human
[6] = system: Liver microsome; conditions: human, microsomes, 100 µM
[7] = target: T2, CYP1A2 (Homo sapiens, UniProt P05177); assay: in vitro
T2 sequence (P05177 whole entry): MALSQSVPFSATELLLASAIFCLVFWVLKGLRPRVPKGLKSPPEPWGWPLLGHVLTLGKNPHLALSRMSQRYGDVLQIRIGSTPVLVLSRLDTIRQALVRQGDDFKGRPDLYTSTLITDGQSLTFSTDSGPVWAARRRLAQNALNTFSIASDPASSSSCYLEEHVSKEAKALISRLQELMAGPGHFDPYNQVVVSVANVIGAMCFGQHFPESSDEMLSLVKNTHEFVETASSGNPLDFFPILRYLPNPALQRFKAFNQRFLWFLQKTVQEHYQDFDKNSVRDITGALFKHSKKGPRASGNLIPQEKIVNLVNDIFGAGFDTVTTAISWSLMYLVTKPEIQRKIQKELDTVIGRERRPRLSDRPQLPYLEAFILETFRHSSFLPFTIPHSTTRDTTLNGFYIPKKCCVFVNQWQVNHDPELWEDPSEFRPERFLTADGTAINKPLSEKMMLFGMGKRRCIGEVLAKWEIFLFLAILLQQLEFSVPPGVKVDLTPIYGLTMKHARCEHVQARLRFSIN

[8] = target: T3, CYP2B6 (Homo sapiens, UniProt P20813); assay: in vitro
T3 sequence (P20813 whole entry): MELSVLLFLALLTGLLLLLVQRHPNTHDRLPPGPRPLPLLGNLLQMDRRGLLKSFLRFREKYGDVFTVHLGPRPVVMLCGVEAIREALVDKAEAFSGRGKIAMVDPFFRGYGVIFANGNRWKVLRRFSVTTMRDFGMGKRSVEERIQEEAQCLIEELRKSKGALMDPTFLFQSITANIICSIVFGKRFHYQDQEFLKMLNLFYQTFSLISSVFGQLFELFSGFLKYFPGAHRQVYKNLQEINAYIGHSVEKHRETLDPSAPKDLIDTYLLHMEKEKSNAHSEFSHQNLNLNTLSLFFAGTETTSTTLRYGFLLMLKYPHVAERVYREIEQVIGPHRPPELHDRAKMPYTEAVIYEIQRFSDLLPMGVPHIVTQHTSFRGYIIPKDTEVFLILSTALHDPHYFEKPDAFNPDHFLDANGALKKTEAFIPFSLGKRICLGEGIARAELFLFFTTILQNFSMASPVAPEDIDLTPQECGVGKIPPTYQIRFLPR

[9] = target: T4, CYP2C19 (Homo sapiens, UniProt P33261); assay: in vitro
T4 sequence (P33261 whole entry): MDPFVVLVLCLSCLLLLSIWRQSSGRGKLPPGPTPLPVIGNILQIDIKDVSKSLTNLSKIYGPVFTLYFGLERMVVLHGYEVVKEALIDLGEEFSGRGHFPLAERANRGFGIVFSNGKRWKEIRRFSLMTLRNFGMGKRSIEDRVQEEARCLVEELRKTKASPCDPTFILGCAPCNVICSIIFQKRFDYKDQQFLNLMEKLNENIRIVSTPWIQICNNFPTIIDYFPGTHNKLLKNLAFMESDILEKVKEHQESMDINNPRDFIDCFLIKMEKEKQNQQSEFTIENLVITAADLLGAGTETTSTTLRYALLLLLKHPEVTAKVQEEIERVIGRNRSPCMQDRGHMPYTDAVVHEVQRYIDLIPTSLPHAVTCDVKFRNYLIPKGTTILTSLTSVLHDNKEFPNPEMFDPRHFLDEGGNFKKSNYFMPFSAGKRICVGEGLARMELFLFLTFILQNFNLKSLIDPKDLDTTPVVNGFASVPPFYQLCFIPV

[10] = target: T5, CYP2D6 (Homo sapiens, UniProt P10635); assay: in vitro
T5 sequence (P10635 whole entry): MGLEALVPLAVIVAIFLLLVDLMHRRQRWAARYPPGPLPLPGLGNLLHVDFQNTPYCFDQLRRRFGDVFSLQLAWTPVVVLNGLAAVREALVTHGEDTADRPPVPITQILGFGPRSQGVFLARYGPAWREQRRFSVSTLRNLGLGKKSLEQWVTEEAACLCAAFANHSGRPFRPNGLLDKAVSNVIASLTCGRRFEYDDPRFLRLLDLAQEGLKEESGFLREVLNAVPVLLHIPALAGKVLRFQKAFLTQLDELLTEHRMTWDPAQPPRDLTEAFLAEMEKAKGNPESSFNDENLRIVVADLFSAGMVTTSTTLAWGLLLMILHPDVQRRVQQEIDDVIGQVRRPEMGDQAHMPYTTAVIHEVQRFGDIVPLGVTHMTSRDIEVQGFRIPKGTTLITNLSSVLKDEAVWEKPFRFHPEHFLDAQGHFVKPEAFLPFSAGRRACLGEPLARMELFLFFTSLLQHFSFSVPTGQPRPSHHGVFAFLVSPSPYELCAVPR

[11] = target: T6, CYP3A4 (Homo sapiens, UniProt P08684); assay: in vitro
T6 sequence (P08684 whole entry): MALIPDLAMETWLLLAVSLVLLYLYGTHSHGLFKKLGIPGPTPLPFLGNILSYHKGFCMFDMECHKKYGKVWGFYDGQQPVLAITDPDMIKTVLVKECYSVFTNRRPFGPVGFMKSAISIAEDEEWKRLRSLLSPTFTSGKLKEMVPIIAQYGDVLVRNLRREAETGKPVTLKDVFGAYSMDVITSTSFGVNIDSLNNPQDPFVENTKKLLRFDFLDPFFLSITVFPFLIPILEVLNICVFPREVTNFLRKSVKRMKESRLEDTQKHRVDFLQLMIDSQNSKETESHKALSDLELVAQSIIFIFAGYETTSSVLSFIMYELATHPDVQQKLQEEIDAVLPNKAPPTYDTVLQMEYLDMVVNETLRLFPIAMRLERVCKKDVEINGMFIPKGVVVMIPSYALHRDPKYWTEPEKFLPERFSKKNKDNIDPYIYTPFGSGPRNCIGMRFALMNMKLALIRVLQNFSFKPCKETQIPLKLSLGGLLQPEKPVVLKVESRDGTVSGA

[12] = target: T7, CYP2C8 (Homo sapiens, UniProt P10632); assay: in vitro
T7 sequence (P10632 whole entry): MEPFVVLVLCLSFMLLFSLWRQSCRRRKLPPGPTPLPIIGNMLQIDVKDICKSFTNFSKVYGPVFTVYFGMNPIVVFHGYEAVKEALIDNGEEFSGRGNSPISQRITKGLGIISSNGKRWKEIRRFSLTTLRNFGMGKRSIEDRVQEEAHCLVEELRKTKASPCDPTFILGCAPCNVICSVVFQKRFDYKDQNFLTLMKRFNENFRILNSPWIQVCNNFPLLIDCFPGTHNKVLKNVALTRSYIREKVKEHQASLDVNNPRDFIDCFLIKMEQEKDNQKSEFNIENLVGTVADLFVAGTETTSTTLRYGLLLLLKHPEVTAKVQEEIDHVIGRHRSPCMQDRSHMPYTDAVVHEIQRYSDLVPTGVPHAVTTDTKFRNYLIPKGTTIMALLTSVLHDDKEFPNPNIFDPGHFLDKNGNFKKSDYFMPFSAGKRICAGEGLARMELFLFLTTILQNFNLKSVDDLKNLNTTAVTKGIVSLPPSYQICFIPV

[13] = target: T3, CYP2B6; assay: Time dependent inhibition of CYP2B6 (unknown origin) at 3 uM by LC/MS system; assay type: ADME
[14] = target: T6, CYP3A4; assay: Time dependent inhibition of CYP3A4 (unknown origin) at 10 uM by LC/MS system; assay type: ADME
Procedure, shortened: (§2)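 CYP3A4: human liver microsomes at 0.5 mg/mL in preincubation, 0.1 M sodium phosphate, NADPH-generating system, 0 or 30 min. Ten-fold dilution into incubation with 2.5 μM midazolam (final), 10 min. Each value is relative to the matched control without inhibitor. % enzyme inactivation = 100 × [1 − %control(30 min)/%control(0 min)]; 10% threshold.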

[15] = target: T1, CYP2C9; assay: Time dependent inhibition of CYP2C9 (unknown origin) at 30 uM by LC/MS system; assay type: ADME; procedure, shortened: as §1
[16] = target: T5, CYP2D6; assay: Time dependent inhibition of CYP2D6 (unknown origin) at 30 uM by LC/MS system; assay type: ADME
Procedure, shortened: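 Preincubation with HLMs at 1.0 mg/mL in 0.1 M sodium phosphate plus NADPH-generating system for 0 or 30 min, then tenfold dilution into incubation containing 30 μM dextromethorphan for 10 min; chromatographic read-out. Activity relative to controls without inhibitor; inactivation = 100×[1 − %control(30 min)/%control(0 min)], threshold 10%. Initial 100 μM lowered where reversible inhibition was strong.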

[17] = target: T3, CYP2B6; assay: Time dependent inhibition of CYP2B6 (unknown origin) at 30 uM by LC/MS system; assay type: ADME
Procedure, shortened: (§3)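 CYP2B6 in human liver microsomes (1.0 mg/mL in preincubation), 0.1 M sodium phosphate, NADPH-generating system. Preincubation 0 or 30 min, then ten-fold dilution into incubation solution containing 50 μM bupropion (final) for 10 min. Activity is expressed as percent of the matched no-inhibitor control. % inactivation = 100 × [1 − control(30 min)/control(0 min)]; threshold 10%.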

[18] = target: T3, CYP2B6; assay: Time dependent inhibition of CYP2B6 (unknown origin) at 0.3 uM by LC/MS system; assay type: ADME; procedure, shortened: as §3
[19] = target: T1, CYP2C9; assay: in vitro
[20] = target: T7, CYP2C8; assay: Time dependent inhibition of CYP2C8 (unknown origin) at 10 uM by LC/MS system; assay type: ADME
Procedure, shortened: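 CYP2C8 in human liver microsomes (1.0 mg/mL in preincubation), 0.1 M sodium phosphate, NADPH-generating system. Preincubation 0 or 30 min, then ten-fold dilution into incubation with 10 μM paclitaxel (final) for 10 min.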

[21] = target: T6, CYP3A4; assay: Time dependent inhibition of CYP3A4 (unknown origin) at 50 uM by LC/MS system; assay type: ADME; procedure, shortened: as §2
[22] = target: T4, CYP2C19; assay: in vitro; conditions: human liver microsomes
[23] = target: T4, CYP2C19; assay: Time dependent inhibition of CYP2C19 in human liver microsomes at 30 uM by LC/MS system; assay type: ADME
Procedure, shortened: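 Human liver microsomes at 2.0 mg/mL in preincubation, 0.1 M sodium phosphate, NADPH-generating system; 0- or 30-min preincubation with inhibitor, then tenfold dilution into incubation containing 50 μM (S)-mephenytoin for 10 min; LC separation. Percent inactivation = 100×[1 − %control(30 min)/%control(0 min)] versus inhibitor-free controls; >10% counted positive. Concentration reduced from 100 μM for strong reversible inhibitors.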

[24] = target: T5, CYP2D6; assay: Time dependent inhibition of CYP2D6 (unknown origin) at 10 uM by LC/MS system; assay type: ADME
Procedure, shortened: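 CYP2D6 activity was measured with 30 μM dextromethorphan (final) after 0 or 30 min preincubation of compound with human liver microsomes (1.0 mg/mL) and NADPH-generating system in 0.1 M sodium phosphate. A ten-fold dilution was followed by a 10-min incubation. % inactivation = 100 × [1 − %control(30 min)/%control(0 min)]; threshold 10%.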

[25] = target: T3, CYP2B6; assay: in vitro; remark: listed apart in the source
[26] = target: T3, CYP2B6; assay: Time dependent inhibition of CYP2B6 (unknown origin) at 10 uM by LC/MS system; assay type: ADME; procedure, shortened: as §3
[27] = target: T7, CYP2C8; assay: Time dependent inhibition of CYP2C8 (unknown origin) at 3 uM by LC/MS system; assay type: ADME
Procedure, shortened: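 CYP2C8 in human liver microsomes (1.0 mg/mL in preincubation), 0.1 M sodium phosphate, NADPH-generating system. Preincubation 0 or 30 min, then ten-fold dilution into incubation with 10 μM paclitaxel (final) for 10 min. Activity is taken relative to the matched no-inhibitor control. % inactivation = 100 × [1 − %control(30 min)/%control(0 min)]; threshold 10%.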

Structure (SMILES)	PB [1]	Drug metabolism [2]	clearance [4]	clearance [5]	CLH [6]	inhibition at 100 µM [7]	inhibition at 100 µM ([9]; microsomes)	inhibition at 100 µM [10]	inhibition at 100 µM [11]	inhibition at 100 µM [12]	inhibition at 10 µM [14]	inhibition at 30 µM [15]	inhibition at 100 µM [19]	other results
O=C(O)COc1ccc(C(=O)c2cccs2)c(Cl)c1Cl	436.7 pmol	4.2 pmol/min	0.069 µL/min/mg	0.111 µL/min/mg	0.042 µL/min/mg	< 10%	35%	< 10%	< 10%	< 10%				inhibition at 10 µM [3]: 28%; inhibition at 100 µM [8]: < 10%
CCOC(=O)C1=C(COCCN)NC(C)=C(C(=O)OC)C1c1ccccc1Cl (stereo not drawn) [AMLODIPINE]	7.1 pmol	metabolite_not_detected				< 10%		< 10%	42%	< 10%	< 10%	< 10%		inhibition at 3 µM [13]: < 10%; inhibition at 30 µM [16]: < 10%; inhibition at 100 µM ([9]; human liver microsomes): < 10%
Cc1ccc(-c2cc(C(F)(F)F)nn2-c2ccc(S(N)(=O)=O)cc2)cc1 [CELECOXIB]	13 pmol	metabolite_not_detected				< 10%	< 10%			< 10%	< 10%	< 10%		inhibition at 30 µM [17]: < 10%; inhibition at 30 µM [16]: < 10%
COC(=O)[C@H](c1ccccc1Cl)N1CCc2sccc2C1 [CLOPIDOGREL]	417.4 pmol	23.6 pmol/min	0.848 µL/min/mg	1.08 µL/min/mg	0.236 µL/min/mg	< 10%	10%	< 10%		< 10%			< 10%	inhibition at 0.3 µM [18]: 44%
C#C[C@]1(O)CC[C@H]2[C@@H]3CCc4cc(O)ccc4[C@H]3CC[C@@]21C [ETHINYL ESTRADIOL]	937.5 pmol	34 pmol/min	0.087 µL/min/mg	0.427 µL/min/mg	0.34 µL/min/mg	18%		< 10%				27%		inhibition at 30 µM [17]: < 10%; inhibition at 10 µM [20]: < 10%; inhibition at 50 µM [21]: 65%; inhibition at 10 µM [22]: < 10%
CNCCC(Oc1ccc(C(F)(F)F)cc1)c1ccccc1 (stereo not drawn) [FLUOXETINE]	15 pmol	metabolite_not_detected	0.008 µL/min/mg	0.008 µL/min/mg		12%			< 10%	< 10%			< 10%	inhibition at 30 µM [23]: 36%; inhibition at 10 µM [24]: < 10%; inhibition at 100 µM [8]: < 10%
Clc1ccccc1CN1CCc2sccc2C1 [TICLOPIDINE]						36%			26%	< 10%			< 10%	inhibition at 10 µM [24]: < 10%; inhibition at 0.1 µM [25]: 35%
COc1cc(C(=O)NS(=O)(=O)c2ccccc2C)ccc1Cc1cn(C)c2ccc(NC(=O)OC3CCCC3)cc12 [ZAFIRLUKAST]	36.4 pmol	metabolite_not_detected	0.207 µL/min/mg	0.207 µL/min/mg		11%		< 10%			43%			inhibition at 10 µM [26]: < 10%; inhibition at 3 µM [27]: < 10%; inhibition at 10 µM [3]: < 10%; inhibition at 100 µM ([9]; human liver microsomes): < 10%

From ChEMBL document CHEMBL3526118, “Combination of GSH trapping and time-dependent inhibition assays as a predictive method of drugs generating highly reactive metabolites” (Drug Metab Dispos, 2011)
